ChEMBL document CHEMBL5696442, “Discovery of type II inhibitors of TGFβ-activated kinase 1 (TAK1) and mitogen-activated protein kinase kinase kinase kinase 2 (MAP4K2)” (J Med Chem, 2015)

Key:
[1] = target: Ankyrin repeat and protein kinase domain-containing protein 1 (Homo sapiens) (UniProt Q8NFD2); assay: Inhibition of ANKK1 (unknown origin) at 10 uM by Ambit Kinomescan binding assay relative to control
[2] = target: Misshapen-like kinase 1 (Homo sapiens) (UniProt Q8N4C8); assay: Inhibition of ZC3/MINK Lys2 labeling site in human A-375 cells at 5 uM by KiNativ Profiling analysis relative to control; type: cell-based
Sequence of Misshapen-like kinase 1 (Homo sapiens) (Q8N4C8 whole entry, looked up): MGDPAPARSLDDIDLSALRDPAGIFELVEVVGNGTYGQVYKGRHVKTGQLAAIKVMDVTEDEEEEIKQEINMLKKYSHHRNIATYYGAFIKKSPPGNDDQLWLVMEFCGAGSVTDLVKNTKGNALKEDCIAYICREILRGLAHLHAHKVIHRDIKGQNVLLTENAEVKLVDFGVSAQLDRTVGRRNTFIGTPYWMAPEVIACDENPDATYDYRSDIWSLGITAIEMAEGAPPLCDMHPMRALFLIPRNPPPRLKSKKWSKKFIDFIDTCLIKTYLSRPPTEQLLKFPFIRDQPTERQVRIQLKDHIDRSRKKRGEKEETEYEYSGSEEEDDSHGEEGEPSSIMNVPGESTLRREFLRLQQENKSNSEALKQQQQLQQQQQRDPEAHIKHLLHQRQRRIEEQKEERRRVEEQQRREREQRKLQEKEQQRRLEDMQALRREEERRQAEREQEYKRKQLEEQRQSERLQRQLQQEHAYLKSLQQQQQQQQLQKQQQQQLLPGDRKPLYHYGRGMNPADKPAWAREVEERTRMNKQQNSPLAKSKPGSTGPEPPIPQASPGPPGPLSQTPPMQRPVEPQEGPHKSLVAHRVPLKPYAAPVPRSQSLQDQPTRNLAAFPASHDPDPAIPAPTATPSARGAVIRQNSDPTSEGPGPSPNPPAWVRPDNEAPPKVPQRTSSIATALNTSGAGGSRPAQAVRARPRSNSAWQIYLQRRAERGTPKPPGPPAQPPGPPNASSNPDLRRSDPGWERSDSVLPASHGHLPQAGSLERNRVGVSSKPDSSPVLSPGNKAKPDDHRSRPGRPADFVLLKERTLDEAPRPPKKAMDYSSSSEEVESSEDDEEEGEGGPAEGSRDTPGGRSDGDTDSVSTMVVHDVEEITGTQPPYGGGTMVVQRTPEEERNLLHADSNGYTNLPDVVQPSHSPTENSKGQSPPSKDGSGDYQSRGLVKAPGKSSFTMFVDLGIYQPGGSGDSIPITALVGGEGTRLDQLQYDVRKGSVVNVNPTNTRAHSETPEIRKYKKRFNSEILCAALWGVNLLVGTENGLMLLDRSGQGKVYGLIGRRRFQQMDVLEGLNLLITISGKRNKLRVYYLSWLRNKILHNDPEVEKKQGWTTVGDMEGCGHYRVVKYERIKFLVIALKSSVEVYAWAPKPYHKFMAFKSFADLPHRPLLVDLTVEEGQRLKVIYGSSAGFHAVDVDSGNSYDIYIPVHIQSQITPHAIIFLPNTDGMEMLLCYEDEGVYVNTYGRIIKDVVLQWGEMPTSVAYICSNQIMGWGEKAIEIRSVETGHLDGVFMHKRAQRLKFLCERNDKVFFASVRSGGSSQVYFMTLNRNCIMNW

[3] = target: Rho-associated protein kinase 2 (Homo sapiens) (UniProt O75116); assay: Inhibition of ROCK2 Lys2 labeling site in human A-375 cells at 0.5 uM by KiNativ Profiling analysis relative to control; type: cell-based
In short: (§1)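 Live A375 melanoma cells treated with compound at 5 or 0.5 μM, then lysed. Lysate kinases were labeled with a lysine-reactive ATP or ADP-biotin probe. Inhibition was read as protection of labeling sites from the probe.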

[4] = target: Serine/threonine-protein kinase SMG1 (Homo sapiens) (UniProt Q96Q15); assay: Inhibition of SMG1 ATP labeling site harbouring DTVTIHSVGGTITILPTKTKPK in human A-375 cells at 0.5 uM by KiNativ Profiling analysis relative to control; type: cell-based; in short: as §1
[5] = target: Tyrosine-protein kinase ABL2 (Homo sapiens, UniProt P42684); assay: Inhibition of ARG ACT labeling site in human A-375 cells at 0.05 uM by KiNativ Profiling analysis relative to control; type: cell-based
[6] = target: Serine/threonine-protein kinase Aurora (Homo sapiens) (UniProt Q96GD4+Q9UQB9+O14965); assay: Inhibition of AurA/B/C ATP labeling site in human Huh-7 cells at 10 uM by KiNativ Profiling analysis relative to control; type: cell-based
Sequence of Serine/threonine-protein kinase Aurora (Homo sapiens) (O14965 whole entry, looked up): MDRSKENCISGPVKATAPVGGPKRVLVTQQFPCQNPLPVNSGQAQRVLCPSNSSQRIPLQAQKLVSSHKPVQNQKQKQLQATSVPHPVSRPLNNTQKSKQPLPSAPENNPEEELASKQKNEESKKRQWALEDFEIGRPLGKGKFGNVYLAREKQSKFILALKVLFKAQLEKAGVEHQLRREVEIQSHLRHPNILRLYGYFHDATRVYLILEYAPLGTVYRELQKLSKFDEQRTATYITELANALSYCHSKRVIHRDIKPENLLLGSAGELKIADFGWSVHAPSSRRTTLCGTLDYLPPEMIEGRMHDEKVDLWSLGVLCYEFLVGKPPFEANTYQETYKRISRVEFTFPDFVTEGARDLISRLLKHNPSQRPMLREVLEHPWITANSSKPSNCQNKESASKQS
Sequence of Serine/threonine-protein kinase Aurora (Homo sapiens) (Q96GD4 whole entry, looked up): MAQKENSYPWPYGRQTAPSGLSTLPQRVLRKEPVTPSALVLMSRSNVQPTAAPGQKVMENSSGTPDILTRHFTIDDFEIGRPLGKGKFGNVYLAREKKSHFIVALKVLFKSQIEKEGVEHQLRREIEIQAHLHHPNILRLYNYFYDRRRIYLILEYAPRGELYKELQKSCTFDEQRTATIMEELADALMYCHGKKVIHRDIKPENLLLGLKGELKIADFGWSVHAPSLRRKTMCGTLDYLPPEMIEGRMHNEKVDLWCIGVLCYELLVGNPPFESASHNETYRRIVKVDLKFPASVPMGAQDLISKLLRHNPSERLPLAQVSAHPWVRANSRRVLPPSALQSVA
Sequence of Serine/threonine-protein kinase Aurora (Homo sapiens) (Q9UQB9 whole entry, looked up): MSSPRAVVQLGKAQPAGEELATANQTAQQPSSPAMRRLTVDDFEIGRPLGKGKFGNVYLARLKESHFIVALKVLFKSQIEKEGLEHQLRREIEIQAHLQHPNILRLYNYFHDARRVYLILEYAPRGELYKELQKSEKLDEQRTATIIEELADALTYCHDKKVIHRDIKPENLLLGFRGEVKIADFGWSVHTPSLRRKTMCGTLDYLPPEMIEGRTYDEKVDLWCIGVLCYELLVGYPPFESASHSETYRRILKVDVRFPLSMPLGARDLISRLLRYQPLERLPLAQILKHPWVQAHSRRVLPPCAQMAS

[7] = target: Mitogen-activated protein kinase kinase kinase 4 (Homo sapiens) (UniProt Q9Y6R4); assay: Inhibition of MAP3K4 K2 labeling site in human Huh-7 cells at 10 uM by KiNativ Profiling analysis relative to control; type: cell-based
[8] = target: T1, Phosphatidylinositol 5-phosphate 4-kinase type-2 alpha (Homo sapiens) (UniProt P48426); assay: Inhibition of PIP5K2A C2 labeling site in human Huh-7 cells at 10 uM by KiNativ Profiling analysis relative to control; type: cell-based
T1 sequence (whole entry): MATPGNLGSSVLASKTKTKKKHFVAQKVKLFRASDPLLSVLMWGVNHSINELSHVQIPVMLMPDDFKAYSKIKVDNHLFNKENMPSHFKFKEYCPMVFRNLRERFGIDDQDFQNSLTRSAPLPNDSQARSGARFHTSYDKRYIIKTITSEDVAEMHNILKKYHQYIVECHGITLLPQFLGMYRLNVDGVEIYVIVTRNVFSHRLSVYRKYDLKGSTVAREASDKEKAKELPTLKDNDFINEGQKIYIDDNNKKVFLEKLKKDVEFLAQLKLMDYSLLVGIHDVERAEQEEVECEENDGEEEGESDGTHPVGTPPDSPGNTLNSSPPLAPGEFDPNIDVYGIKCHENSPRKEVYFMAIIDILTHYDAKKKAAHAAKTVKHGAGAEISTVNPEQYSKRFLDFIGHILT

[9] = target: Ribosomal protein S6 kinase alpha-1 (Homo sapiens) (UniProt Q15418); assay: Inhibition of RSK1 Domain 1 ACT labeling site in human Huh-7 cells at 10 uM by KiNativ Profiling analysis relative to control; type: cell-based
[10] = target: Serine/threonine-protein kinase B-raf (Homo sapiens, UniProt P15056); assay: Inhibition of BRAF K2 labeling site in human Huh-7 cells at 1 uM by KiNativ Profiling analysis relative to control; type: cell-based
Sequence of Serine/threonine-protein kinase B-raf (P15056 whole entry): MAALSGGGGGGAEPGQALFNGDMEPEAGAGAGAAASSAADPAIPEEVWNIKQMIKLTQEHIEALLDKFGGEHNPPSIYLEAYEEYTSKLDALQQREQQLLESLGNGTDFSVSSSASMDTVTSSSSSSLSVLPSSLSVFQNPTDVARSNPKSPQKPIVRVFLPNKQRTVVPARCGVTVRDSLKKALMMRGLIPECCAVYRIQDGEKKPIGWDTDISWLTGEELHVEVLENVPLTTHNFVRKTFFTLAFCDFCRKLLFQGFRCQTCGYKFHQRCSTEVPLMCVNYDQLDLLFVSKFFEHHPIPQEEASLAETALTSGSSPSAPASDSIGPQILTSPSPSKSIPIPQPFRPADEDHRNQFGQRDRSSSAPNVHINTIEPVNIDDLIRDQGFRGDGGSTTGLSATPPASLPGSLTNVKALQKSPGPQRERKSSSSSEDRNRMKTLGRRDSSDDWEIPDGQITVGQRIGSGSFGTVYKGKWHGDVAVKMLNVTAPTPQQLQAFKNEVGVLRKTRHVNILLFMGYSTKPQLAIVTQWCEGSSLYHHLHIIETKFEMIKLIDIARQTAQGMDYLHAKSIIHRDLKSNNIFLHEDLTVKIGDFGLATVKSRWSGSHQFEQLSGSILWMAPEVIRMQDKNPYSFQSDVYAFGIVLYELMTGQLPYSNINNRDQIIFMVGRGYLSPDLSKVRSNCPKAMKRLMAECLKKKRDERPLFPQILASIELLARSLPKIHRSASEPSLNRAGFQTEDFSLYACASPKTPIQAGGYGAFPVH

[11] = target: Serine/threonine-protein kinase tousled-like 2 (Homo sapiens) (UniProt Q86UE8); assay: Inhibition of TLK2 (unknown origin) at 1 uM by Ambit Kinomescan binding assay relative to control
Sequence of Serine/threonine-protein kinase tousled-like 2 (Homo sapiens) (Q86UE8 whole entry, looked up): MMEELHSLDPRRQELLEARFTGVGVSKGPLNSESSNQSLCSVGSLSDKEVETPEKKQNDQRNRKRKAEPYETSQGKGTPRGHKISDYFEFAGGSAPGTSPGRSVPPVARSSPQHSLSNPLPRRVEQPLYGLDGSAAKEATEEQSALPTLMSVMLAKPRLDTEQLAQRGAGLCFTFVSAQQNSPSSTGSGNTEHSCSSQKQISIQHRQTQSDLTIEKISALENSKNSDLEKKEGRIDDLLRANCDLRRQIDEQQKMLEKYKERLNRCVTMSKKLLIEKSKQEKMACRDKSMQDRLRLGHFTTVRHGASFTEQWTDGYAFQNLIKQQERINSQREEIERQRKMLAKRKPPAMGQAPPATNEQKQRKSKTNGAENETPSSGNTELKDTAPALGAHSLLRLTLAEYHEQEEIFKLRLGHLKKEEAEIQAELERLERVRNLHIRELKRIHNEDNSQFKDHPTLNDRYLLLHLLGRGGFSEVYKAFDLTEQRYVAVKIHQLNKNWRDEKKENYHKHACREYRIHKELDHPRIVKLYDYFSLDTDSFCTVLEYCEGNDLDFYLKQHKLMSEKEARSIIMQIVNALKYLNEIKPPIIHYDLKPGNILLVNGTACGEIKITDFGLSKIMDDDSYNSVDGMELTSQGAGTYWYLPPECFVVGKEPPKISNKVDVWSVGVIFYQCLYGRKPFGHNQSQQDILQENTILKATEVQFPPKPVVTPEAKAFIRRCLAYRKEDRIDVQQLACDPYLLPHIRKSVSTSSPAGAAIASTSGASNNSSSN

[12] = target: T2, Serine/threonine-protein kinase D3 (Homo sapiens) (UniProt O94806); assay: Inhibition of PKD3 Lys2 labeling site in human A-375 cells at 5 uM by KiNativ Profiling analysis relative to control; type: cell-based
T2 sequence (whole entry): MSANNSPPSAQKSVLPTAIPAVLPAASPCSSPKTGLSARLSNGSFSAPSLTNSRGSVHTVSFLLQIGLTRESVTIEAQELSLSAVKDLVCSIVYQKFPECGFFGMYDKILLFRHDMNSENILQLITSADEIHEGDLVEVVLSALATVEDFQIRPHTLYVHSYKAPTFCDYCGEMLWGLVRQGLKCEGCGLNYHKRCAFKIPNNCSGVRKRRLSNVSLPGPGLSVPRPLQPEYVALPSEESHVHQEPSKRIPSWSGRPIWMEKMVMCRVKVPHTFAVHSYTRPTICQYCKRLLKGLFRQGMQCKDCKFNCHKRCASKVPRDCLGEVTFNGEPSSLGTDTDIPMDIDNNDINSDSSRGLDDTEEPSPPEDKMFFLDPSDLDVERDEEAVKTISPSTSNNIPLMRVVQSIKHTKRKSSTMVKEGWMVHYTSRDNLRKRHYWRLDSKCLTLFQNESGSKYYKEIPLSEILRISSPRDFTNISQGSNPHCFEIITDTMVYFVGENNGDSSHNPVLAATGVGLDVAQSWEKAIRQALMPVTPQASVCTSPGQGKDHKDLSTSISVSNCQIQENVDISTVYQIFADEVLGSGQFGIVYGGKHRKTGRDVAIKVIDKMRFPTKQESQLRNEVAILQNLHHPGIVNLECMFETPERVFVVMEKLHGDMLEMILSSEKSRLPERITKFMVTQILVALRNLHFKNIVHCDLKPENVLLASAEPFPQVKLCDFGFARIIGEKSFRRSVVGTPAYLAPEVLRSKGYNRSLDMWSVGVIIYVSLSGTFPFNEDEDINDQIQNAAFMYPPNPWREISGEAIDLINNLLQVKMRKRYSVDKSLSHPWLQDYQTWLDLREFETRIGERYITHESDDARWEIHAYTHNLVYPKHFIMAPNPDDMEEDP

[13] = target: T3, Dual specificity mitogen-activated protein kinase kinase 6 (Homo sapiens) (UniProt P52564); assay: Inhibition of MEK6 (unknown origin) at 1 uM by Ambit Kinomescan binding assay relative to control; values are per cent of control
T3 sequence (whole entry): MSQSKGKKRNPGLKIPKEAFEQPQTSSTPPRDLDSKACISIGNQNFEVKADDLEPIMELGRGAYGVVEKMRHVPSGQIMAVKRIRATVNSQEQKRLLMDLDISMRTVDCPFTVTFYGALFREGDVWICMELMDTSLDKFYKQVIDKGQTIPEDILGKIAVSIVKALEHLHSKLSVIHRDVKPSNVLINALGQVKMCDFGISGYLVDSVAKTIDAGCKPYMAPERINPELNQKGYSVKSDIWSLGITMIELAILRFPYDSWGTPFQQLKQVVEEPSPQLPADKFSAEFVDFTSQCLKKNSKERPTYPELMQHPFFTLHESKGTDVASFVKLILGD

[14] = target: Dual specificity tyrosine-phosphorylation-regulated kinase 1A (Homo sapiens) (UniProt Q13627); assay: Inhibition of DYRK1A (unknown origin) at 1 uM by Ambit Kinomescan binding assay relative to control; values are per cent of control

Sequence of Ankyrin repeat and protein kinase domain-containing protein 1 (Homo sapiens) (Q8NFD2 whole entry, the tested form may be a part): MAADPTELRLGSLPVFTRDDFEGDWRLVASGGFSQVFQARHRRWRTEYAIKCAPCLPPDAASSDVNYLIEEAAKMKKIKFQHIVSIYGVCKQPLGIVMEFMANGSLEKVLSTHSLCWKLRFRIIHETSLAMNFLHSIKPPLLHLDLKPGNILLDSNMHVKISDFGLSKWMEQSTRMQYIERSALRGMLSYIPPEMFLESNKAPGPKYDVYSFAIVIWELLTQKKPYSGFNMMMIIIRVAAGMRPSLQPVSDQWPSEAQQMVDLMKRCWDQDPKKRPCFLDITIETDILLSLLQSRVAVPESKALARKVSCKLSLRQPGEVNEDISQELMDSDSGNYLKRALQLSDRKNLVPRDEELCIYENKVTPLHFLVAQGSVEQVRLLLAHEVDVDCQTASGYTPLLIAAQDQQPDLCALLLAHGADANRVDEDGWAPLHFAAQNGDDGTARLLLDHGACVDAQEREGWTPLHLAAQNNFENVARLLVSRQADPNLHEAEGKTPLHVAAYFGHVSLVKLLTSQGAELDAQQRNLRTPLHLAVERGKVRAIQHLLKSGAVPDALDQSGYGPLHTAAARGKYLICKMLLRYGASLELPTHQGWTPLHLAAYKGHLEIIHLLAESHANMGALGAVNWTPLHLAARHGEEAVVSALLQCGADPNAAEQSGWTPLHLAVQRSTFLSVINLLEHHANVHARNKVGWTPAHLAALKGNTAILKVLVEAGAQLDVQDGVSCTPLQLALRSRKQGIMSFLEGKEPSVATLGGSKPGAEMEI

CCN1CCN(Cc2ccc(NC(=O)c3ccc(C)c(Oc4ccnc5[nH]ccc45)c3)cc2C(F)(F)F)CC1
inhibition [1]: 23%
inhibition [2]: 92.7%
inhibition [3]: 2.3%
inhibition [4]: -9.1%
inhibition [5]: 88.5%
inhibition [6]: 4.1%
inhibition [7]: 5.2%
inhibition [8]: 1.3%
inhibition [9]: 3.4%
inhibition [10]: 1.7%

CCN1CCN(Cc2ccc(NC(=O)c3ccc(C)c(/C=C/c4cnc5[nH]ccc5c4OC)c3)cc2C(F)(F)F)CC1
inhibition [11]: 100%
inhibition [12]: 7.3%
residual activity [13]: 100%
residual activity [14]: 100%
